Measured values published in ChEMBL document CHEMBL1142195, “A novel nonnucleoside analogue that inhibits human immunodeficiency virus type 1 isolates resistant to current nonnucleoside reverse transcriptase inhibitors” (Antimicrob Agents Chemother, 2007).

Columns and labels:
Assay type in all cases: functional
[1] = tested on: Human immunodeficiency virus 1; test: Antiviral activity against HIV1 isolate with RT 101P, 103N mutation relative to wild type
[2] = tested on: Human immunodeficiency virus 1; test: Antiviral activity against HIV1 isolate with RT 98G, 103N mutation relative to wild type
Outline: (§1)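 Mutant RT clones built in pNL4-3.Luc.R−E− reporter, VSV-G-pseudotyped, single-round infection of HeLa-JC53 cells (15,000/well, MOI 0.03) with 1:4 serial compound dilutions in DMEM (phenol red-free), 2% FBS, 0.2% final DMSO; 48 h at 37°C, 5% CO2; luciferase chemiluminescence read-out. Fold change in EC50 relative to wild-type virus; mean of two tests.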

[3] = tested on: Human immunodeficiency virus 1; test: Antiviral activity against HIV1 isolate with RT 103N, 108I, 181C mutation relative to wild type
[4] = tested on: Human immunodeficiency virus 1; test: Antiviral activity against HIV1 isolate with RT 106A mutation relative to wild type; outline: as §1
[5] = tested on: Human immunodeficiency virus 1; test: Antiviral activity against HIV1 isolate with RT 108I mutation relative to wild type; outline: as §1
[6] = tested on: Human immunodeficiency virus 1; test: Antiviral activity against HIV1 isolate with RT 103N mutation relative to wild type
[7] = tested on: Human immunodeficiency virus 1; test: Antiviral activity against HIV1 isolate with RT 238N mutation relative to wild type; outline: as §1
[8] = tested on: Human immunodeficiency virus 1; test: Antiviral activity against HIV1 isolate with RT 179G mutation relative to wild type; outline: as §1
[9] = tested on: Human immunodeficiency virus 1; test: Antiviral activity against HIV1 isolate with RT 227L mutation relative to wild type; outline: as §1
[10] = tested on: Human immunodeficiency virus 1; test: Antiviral activity against HIV1 isolate with RT 103R, 179D, 188L mutation relative to wild type; outline: as §1
[11] = tested on: Human immunodeficiency virus 1; test: Antiviral activity against HIV1 isolate with RT 101E, 181C mutation relative to wild type
[12] = tested on: Human immunodeficiency virus 1; test: Antiviral activity against HIV1 isolate with RT 103N, 106M mutation relative to wild type
[13] = tested on: Human immunodeficiency virus 1; test: Antiviral activity against HIV1 isolate with RT 103N, 106I mutation relative to wild type
[14] = tested on: Human immunodeficiency virus 1; test: Antiviral activity against HIV1 isolate with RT 103S, 190A mutation relative to wild type; outline: as §1
[15] = tested on: Human immunodeficiency virus 1; test: Antiviral activity against HIV1 isolate with RT 181I mutation relative to wild type; outline: as §1
[16] = tested on: Human immunodeficiency virus 1; test: Antiviral activity against HIV1 isolate with RT 101E, 181C, 190S mutation relative to wild type
[17] = tested on: Human immunodeficiency virus 1; test: Antiviral activity against HIV1 isolate with RT 103N, 108I, 225H mutation relative to wild type
[18] = tested on: Human immunodeficiency virus 1; test: Antiviral activity against HIV1 isolate with RT 101R, 103N mutation relative to wild type
[19] = tested on: Human immunodeficiency virus 1; test: Antiviral activity against HIV1 isolate with RT 101Q, 190S mutation relative to wild type
[20] = tested on: Human immunodeficiency virus 1; test: Antiviral activity against HIV1 isolate with RT 98G, 190A mutation relative to wild type
Outline: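 VSV-G-pseudotyped pNL4-3.Luc.R−E− molecular clones carrying the RT mutations, single-round infection of HeLa-JC53 cells (15,000/well) at MOI 0.03. Compounds serially diluted 1:4 in DMSO then in phenol red-free DMEM with 2% FBS, final DMSO 0.2%. Incubated 48 h at 37°C, 5% CO2. Luciferase read-out by chemiluminescence gives the EC50. Fold change is relative to wt virus, mean of two tests.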

[21] = tested on: Human immunodeficiency virus 1; test: Antiviral activity against HIV1 isolate with RT 101Q, 181C, 190S mutation relative to wild type
[22] = tested on: Human immunodeficiency virus 1; test: Antiviral activity against HIV1 isolate with RT 101E, 103N mutation relative to wild type
[23] = tested on: Human immunodeficiency virus 1; test: Antiviral activity against HIV1 isolate with RT 101Q, 181C mutation relative to wild type
[24] = tested on: Human immunodeficiency virus 1; test: Antiviral activity against HIV1 isolate with RT 236L mutation relative to wild type; outline: as §1
[25] = tested on: Human immunodeficiency virus 1; test: Antiviral activity against HIV1 isolate with RT 101H, 190A mutation relative to wild type
[26] = tested on: Human immunodeficiency virus 1; test: Antiviral activity against HIV1 isolate with RT 98G, 188L mutation relative to wild type; outline: as §1
[27] = tested on: Human immunodeficiency virus 1; test: Antiviral activity against HIV1 isolate with RT 98G, 100I, 103N mutation relative to wild type; outline: as §1
[28] = tested on: Human immunodeficiency virus 1; test: Antiviral activity against HIV1 isolate with RT 100I, 103N, 108I mutation relative to wild type
[29] = tested on: Human immunodeficiency virus 1; test: Antiviral activity against HIV1 isolate with RT 103N, 188H mutation relative to wild type
[30] = tested on: Human immunodeficiency virus 1; test: Antiviral activity against HIV1 isolate with RT 179A mutation relative to wild type; outline: as §1
[31] = tested on: Human immunodeficiency virus 1; test: Antiviral activity against HIV1 isolate with RT 101E, 181C, 190A mutation relative to wild type
[32] = tested on: Human immunodeficiency virus 1; test: Antiviral activity against HIV1 isolate with RT 190A mutation relative to wild type; outline: as §1
[33] = tested on: Human immunodeficiency virus 1; test: Antiviral activity against HIV1 isolate with RT 103N, 108I mutation relative to wild type
[34] = tested on: Human immunodeficiency virus 1; test: Antiviral activity against HIV1 isolate with RT 179D mutation relative to wild type; outline: as §1
[35] = tested on: Human immunodeficiency virus 1; test: Antiviral activity against HIV1 isolate with RT 98G mutation relative to wild type; outline: as §1
[36] = tested on: Human immunodeficiency virus 1; test: Antiviral activity against HIV1 isolate with RT 188L mutation relative to wild type; outline: as §1
[37] = tested on: Human immunodeficiency virus 1; test: Antiviral activity against HIV1 isolate with RT 101Q mutation relative to wild type
[38] = tested on: Human immunodeficiency virus 1; test: Antiviral activity against HIV1 isolate with RT 190E mutation relative to wild type; outline: as §1
[39] = tested on: Human immunodeficiency virus 1; test: Antiviral activity against HIV1 isolate with RT 103N, 106A mutation relative to wild type
[40] = tested on: Human immunodeficiency virus 1; test: Antiviral activity against HIV1 isolate with RT 98G, 101E, 181C, 190A mutation relative to wild type; outline: as §1
[41] = tested on: Human immunodeficiency virus 1; test: Antiviral activity against HIV1 isolate with RT 179D, 188L mutation relative to wild type; outline: as §1
[42] = tested on: Human immunodeficiency virus 1; test: Antiviral activity against HIV1 isolate with RT 103N, 108I, 190A mutation relative to wild type
[43] = tested on: Human immunodeficiency virus 1; test: Antiviral activity against HIV1 isolate with RT 101Q, 103N, 225H mutation relative to wild type
[44] = tested on: Human immunodeficiency virus 1; test: Antiviral activity against HIV1 isolate with RT 98G, 103N, 181C, 190A mutation relative to wild type; outline: as §1
[45] = tested on: Human immunodeficiency virus 1; test: Antiviral activity against HIV1 isolate with RT 106A, 181C mutation relative to wild type; outline: as §1
[46] = tested on: Human immunodeficiency virus 1; test: Antiviral activity against HIV1 isolate with RT 98G, 108I, 181C mutation relative to wild type; outline: as §1
[47] = tested on: Human immunodeficiency virus 1; test: Antiviral activity against HIV1 isolate with RT 103S mutation relative to wild type; outline: as §1
[48] = tested on: Human immunodeficiency virus 1; test: Antiviral activity against HIV1 isolate with RT 230L mutation relative to wild type; outline: as §1
[49] = tested on: Human immunodeficiency virus 1; test: Antiviral activity against HIV1 isolate with RT 101E, 103N, 190A mutation relative to wild type
[50] = tested on: Human immunodeficiency virus 1; test: Antiviral activity against HIV1 isolate with RT 101N, 103N mutation relative to wild type
[51] = tested on: Human immunodeficiency virus 1; test: Antiviral activity against HIV1 isolate with RT 181V mutation relative to wild type; outline: as §1
[52] = tested on: Human immunodeficiency virus 1; test: Antiviral activity against HIV1 isolate with RT 179D, 181C mutation relative to wild type; outline: as §1
[53] = tested on: Human immunodeficiency virus 1; test: Antiviral activity against HIV1 isolate with RT 100F mutation relative to wild type

Cc1ccnc2c1NC(=O)c1cccnc1N2C1CC1 [NEVIRAPINE]
Fold change [1]: >100 | Fold change [2]: >100 | Fold change [3]: >100 | Fold change [4]: >100 | Fold change [5]: 2.3 | Fold change [6]: 51 | Fold change [7]: 1.9 | Fold change [8]: 0.1 | Fold change [9]: 2.1 | Fold change [10]: >100 | Fold change [11]: >100 | Fold change [12]: >100 | Fold change [13]: 122 | Fold change [14]: >100 | Fold change [15]: >100 | Fold change [16]: >100 | Fold change [17]: >100 | Fold change [18]: >100 | Fold change [19]: >100 | Fold change [20]: >100 | Fold change [21]: >100 | Fold change [22]: >100 | Fold change [23]: >100 | Fold change [24]: 0.5 | Fold change [25]: >100 | Fold change [26]: >100 | Fold change [27]: >100 | Fold change [28]: >100 | Fold change [29]: >100 | Fold change [30]: 0.4 | Fold change [31]: >100 | Fold change [32]: >100 | Fold change [33]: >100 | Fold change [34]: 4.2 | Fold change [35]: 5.9 | Fold change [36]: >100 | Fold change [37]: 2.8 | Fold change [38]: >100 | Fold change [39]: >100 | Fold change [40]: >100 | Fold change [41]: >100 | Fold change [42]: >100 | Fold change [43]: >100 | Fold change [44]: >100 | Fold change [45]: >100 | Fold change [46]: >100 | Fold change [47]: 39 | Fold change [48]: 46 | Fold change [49]: >100 | Fold change [50]: 32 | Fold change [51]: >100 | Fold change [52]: >100 | Fold change [53]: 2.4

NS(=O)(=O)c1ccc(NC(=O)CSc2nnc(Br)n2-c2ccc(C3CC3)c3ccccc23)c(Cl)c1
Fold change [1]: 2.2 | Fold change [2]: 4.4 | Fold change [3]: 6.2 | Fold change [4]: 6 | Fold change [5]: 1.5 | Fold change [6]: 0.7 | Fold change [7]: 0.7 | Fold change [8]: 0.3 | Fold change [9]: 0.47 | Fold change [10]: >100 | Fold change [11]: >100 | Fold change [12]: 12 | Fold change [13]: 1.8 | Fold change [14]: >100 | Fold change [15]: 5.4 | Fold change [16]: >100 | Fold change [17]: 2.6 | Fold change [18]: 1.2 | Fold change [19]: 2.4 | Fold change [20]: 16 | Fold change [21]: >100 | Fold change [22]: 0.9 | Fold change [23]: 8.9 | Fold change [24]: 0.9 | Fold change [25]: 32 | Fold change [26]: >100 | Fold change [27]: 1.4 | Fold change [28]: 1.9 | Fold change [29]: 3.5 | Fold change [30]: 0.6 | Fold change [31]: >100 | Fold change [32]: 13 | Fold change [33]: 1.3 | Fold change [34]: 3.3 | Fold change [35]: 2.4 | Fold change [36]: 11 | Fold change [37]: 2.2 | Fold change [38]: >100 | Fold change [39]: 2.6 | Fold change [40]: 65 | Fold change [41]: >100 | Fold change [42]: 20 | Fold change [43]: 3.9 | Fold change [44]: 82 | Fold change [45]: 16 | Fold change [46]: 15 | Fold change [47]: 2.7 | Fold change [48]: 11 | Fold change [49]: 50 | Fold change [50]: 0.6 | Fold change [51]: 20 | Fold change [52]: >100 | Fold change [53]: 1.8
